# Tests used:
# Plasmodium falciparum [1] = assay: Antimalarial activity after 48 hrs against chloroquine-sensitive Plasmodium falciparum 3D7 by [3H]hypoxanthine uptake; format: functional, organism-based
# Summary of the method: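 Asynchronous culture (65-75% rings, 0.5% parasitemia, 2.5% final hematocrit) in RPMI 1640 with 0.5% Albumax II, 0.2% glucose, 0.03% L-glutamine and 5 µM hypoxanthine. Triplicate wells with a 3-fold series of 10.0–0.0412 µg/mL; final DMSO ≤0.01%. 37 °C, 5% CO2: 24 h, then 0.2 µCi/well [3H]hypoxanthine for a further 24 h. Frozen, harvested, scintillation-counted. IC50 from curve fit; mean of 2–3 experiments.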
# KB = assay: Cytotoxicity against human KB cells after 48 hrs by alamar blue assay; format: cell-based
# Plasmodium falciparum [2] = assay: Antimalarial activity after 48 hrs against chloroquine-resistant Plasmodium falciparum K1 by [3H]hypoxanthine uptake; format: functional, organism-based
# Summary of the method: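 Asynchronous P. falciparum K1 culture (65-75% ring stage, 0.5% parasitemia; chloroquine, pyrimethamine, cycloguanil resistant) at 2.5% hematocrit in RPMI 1640 with 0.5% Albumax II, glucose, L-glutamine, 5 µM hypoxanthine. Triplicate 3-fold dilutions 10.0–0.0412 µg/mL, DMSO ≤0.01% final, 37 °C, 5% CO2. [3H]-hypoxanthine (0.2 µCi/well) added at 24 h, incorporation counted after further 24 h. IC50 by curve fit, 2–3 experiments.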
# [3] = Selectivity index, ratio of IC50 for human KB cells to IC50 for chloroquine-sensitive Plasmodium falciparum 3D7; format: toxicity, cell-based; conditions: read-out: Ratio IC50
# Summary of the method: (§1)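 KB IC50 divided by the parasite IC50 (K1 or 3D7). KB cells seeded at 4×10^4 cells/mL in RPMI 1640 with 10% heat-inactivated FCS and grown 24 h. Triplicate dilution series then added for 72 h. AlamarBlue for 2–4 h, fluorescence ex 530/em 585 nm, IC50 by curve fit. Podophyllotoxin as positive control.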
# [4] = Selectivity index, ratio of IC50 for human KB cells to IC50 for chloroquine-resistant Plasmodium falciparum K1; format: toxicity, cell-based; conditions: read-out: Ratio IC50; summary of the method: as §1
# [5] = Resistant index, ratio of IC50 for chloroquine-resistant Plasmodium falciparum K1 to IC50 for chloroquine-sensitive Plasmodium falciparum 3D7; format: functional
# Summary of the method: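 IC50 against K1 divided by IC50 against 3D7 (drug-sensitive NF54 clone). Both from [3H]-hypoxanthine incorporation over 48 h: asynchronous cultures at 0.5% parasitemia, 2.5% hematocrit, 3-fold dilutions 10.0–0.0412 µg/mL in triplicate. Label added at 24 h. Means of 2–3 independent experiments.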
Structure (SMILES),IC50 (Plasmodium falciparum [1]) [nM],IC50 (KB) [nM],IC50 (Plasmodium falciparum [2]) [nM],selectivity ratio [3],selectivity ratio [4],Ratio IC50 [5]
Cc1ccc(-c2c(C#N)[n+]([O-])c3ccccc3[n+]2[O-])cc1,3460,–,–,–,–,–
N#Cc1c(-c2ccc(OC(F)(F)F)cc2)[n+]([O-])c2ccc(F)cc2[n+]1[O-],1700,2610,> 8000,1.54,–,–
COc1ccc(-c2c(C#N)[n+]([O-])c3cc(C)ccc3[n+]2[O-])cc1,2770,–,–,–,–,–
N#Cc1c(-c2ccccc2)[n+]([O-])c2ccc(Cl)cc2[n+]1[O-],> 5000,–,–,–,–,–
Cc1ccc(-c2c(C#N)[n+]([O-])c3cc(C)ccc3[n+]2[O-])cc1,1300,25000,950,19.2,26.2,0.73
Cc1ccc(-c2c(C#N)[n+]([O-])c3cc(F)ccc3[n+]2[O-])cc1,> 10000,–,–,–,–,–
CCOC(=O)c1c(-c2ccccc2)[n+]([O-])c2ccc(Cl)cc2[n+]1[O-],3220,–,–,–,–,–
Cc1ccc2c(c1)[n+]([O-])c(C#N)c(-c1ccccc1)[n+]2[O-],1550,11600,740,7.52,15.8,0.48
Cc1ccc2c(c1)[n+]([O-])c(C#N)c(-c1ccc(F)cc1)[n+]2[O-],880,11200,370,12.7,30.4,0.42
N#Cc1c(-c2ccc(OC(F)(F)F)cc2)[n+]([O-])c2ccccc2[n+]1[O-],1270,2760,270,2.17,10.3,0.21
CCOC(=O)c1c(-c2ccccc2)[n+]([O-])c2ccccc2[n+]1[O-],> 10000,–,–,–,–,–
N#Cc1c(-c2ccc(Cl)cc2)[n+]([O-])c2ccc(C(F)(F)F)cc2[n+]1[O-],1560,2760,1770,1.77,1.56,1.13
Cc1ccc(-c2c(C(=O)O)[n+]([O-])c3ccccc3[n+]2[O-])cc1,> 10000,–,–,–,–,–
N#Cc1c(-c2ccccc2)[n+]([O-])c2ccc(C(F)(F)F)cc2[n+]1[O-],330,2820,180,8.55,15.7,0.55
COc1ccc(-c2c(C#N)[n+]([O-])c3cc(C)c(C)cc3[n+]2[O-])cc1,3020,–,–,–,–,–
CCOC(=O)c1c(-c2ccc(C)cc2)[n+]([O-])c2ccccc2[n+]1[O-],> 10000,–,–,–,–,–
CCOC(=O)c1c(-c2ccccc2)[n+]([O-])c2cc(C)c(C)cc2[n+]1[O-],1180,> 60000,> 10000,> 50,–,–
COc1ccc(-c2c(C#N)[n+]([O-])c3ccccc3[n+]2[O-])cc1,3140,–,–,–,–,–
COC(=O)c1ccc(-c2c(C#N)[n+]([O-])c3cc(Cl)ccc3[n+]2[O-])cc1,> 20000,–,–,–,–,–
N#Cc1c(-c2ccc(F)cc2)[n+]([O-])c2ccccc2[n+]1[O-],3910,–,–,–,–,–
N#Cc1c(-c2ccc(OC(F)(F)F)cc2)[n+]([O-])c2ccc(C(F)(F)F)cc2[n+]1[O-],1930,13400,550,6.97,24.4,0.28
COc1ccc2c(c1)[n+]([O-])c(C#N)c(-c1ccc(C)cc1)[n+]2[O-],810,17000,2290,20.9,7.39,2.83
COc1ccc(-c2c(C#N)[n+]([O-])c3cc(Cl)ccc3[n+]2[O-])cc1,> 10000,–,–,–,–,–
Cc1cc2c(cc1C)[n+]([O-])c(-c1ccc(OC(F)(F)F)cc1)c(C#N)[n+]2[O-],> 5000,–,–,–,–,–
N#Cc1c(-c2ccc(Cl)cc2)[n+]([O-])c2ccc(Cl)cc2[n+]1[O-],> 5000,–,–,–,–,–
CCN(CC)CCCC(C)Nc1ccnc2cc(Cl)ccc12 (centres undefined) [CHLOROQUINE],–,110000,–,–,–,–
CCOC(=O)c1c(-c2ccccc2)[n+]([O-])c2ccc(OC)cc2[n+]1[O-],> 10000,–,–,–,–,–

Structure (SMILES),IC50 (Plasmodium falciparum [1]) [nM],IC50 (KB) [nM],IC50 (Plasmodium falciparum [2]) [nM],selectivity ratio [3],selectivity ratio [4],Ratio IC50 [5]
COC(=O)c1ccc(-c2c(C#N)[n+]([O-])c3ccccc3[n+]2[O-])cc1,6540,–,–,–,–,–
N#Cc1c(-c2ccc(F)cc2)[n+]([O-])c2ccc(C(F)(F)F)cc2[n+]1[O-],660,2850,520,4.32,5.48,0.79
Cc1ccc(-c2c(C#N)[n+]([O-])c3cc(Cl)ccc3[n+]2[O-])cc1,> 10000,–,–,–,–,–
COc1ccc(-c2c(C#N)[n+]([O-])c3cc(F)ccc3[n+]2[O-])cc1,> 20000,–,–,–,–,–
N#Cc1c(-c2ccc(F)cc2)[n+]([O-])c2ccc(Cl)cc2[n+]1[O-],5830,–,–,–,–,–
COc1ccc2c(c1)[n+]([O-])c(C#N)c(-c1ccc(OC(F)(F)F)cc1)[n+]2[O-],930,8250,1250,8.87,6.58,1.35
Cc1ccc(-c2c(C#N)[n+]([O-])c3cc(C(F)(F)F)ccc3[n+]2[O-])cc1,720,3170,870,4.4,3.64,1.21
CCOC(=O)c1c(-c2ccccc2)[n+]([O-])c2cc(Cl)c(Cl)cc2[n+]1[O-],> 7000,–,–,–,–,–
N#Cc1c(-c2ccccc2)[n+]([O-])c2ccccc2[n+]1[O-],2350,–,–,–,–,–
COC(=O)c1ccc(-c2c(C#N)[n+]([O-])c3cc(C(F)(F)F)ccc3[n+]2[O-])cc1,2030,–,–,–,–,–
COc1cc([C@@H]2c3cc4c(cc3[C@H](O)[C@H]3COC(=O)[C@H]23)OCO4)cc(OC)c1OC [PODOFILOX],–,3,–,–,–,–
O=C(O)c1c(-c2ccc(Cl)cc2)[n+]([O-])c2ccccc2[n+]1[O-],> 10000,–,–,–,–,–
N#Cc1c(-c2ccccc2)[n+]([O-])c2ccc(F)cc2[n+]1[O-],> 10000,–,–,–,–,–
CCOC(=O)c1c(-c2ccc(Cl)cc2)[n+]([O-])c2ccccc2[n+]1[O-],> 10000,–,–,–,–,–
COc1ccc(-c2c(C#N)[n+]([O-])c3cc(OC)ccc3[n+]2[O-])cc1,2290,–,–,–,–,–
COc1ccc(-c2c(C#N)[n+]([O-])c3cc(C(F)(F)F)ccc3[n+]2[O-])cc1,2440,–,–,–,–,–
N#Cc1c(-c2ccc(F)cc2)[n+]([O-])c2ccc(F)cc2[n+]1[O-],5780,–,–,–,–,–
CCOC(=O)c1c(-c2ccccc2)[n+]([O-])c2ccc(C)cc2[n+]1[O-],> 10000,–,–,–,–,–
COC(=O)c1ccc(-c2c(C#N)[n+]([O-])c3cc(F)ccc3[n+]2[O-])cc1,> 20000,–,–,–,–,–
COc1ccc(-c2c(C#N)[n+]([O-])c3cc(Cl)c(Cl)cc3[n+]2[O-])cc1,> 20000,–,–,–,–,–
CCOC(=O)c1c(-c2ccccc2)[n+]([O-])c2cc(F)c(F)cc2[n+]1[O-],> 10000,–,–,–,–,–
N#Cc1c(-c2ccc(Cl)cc2)[n+]([O-])c2ccc(F)cc2[n+]1[O-],4210,–,–,–,–,–
N#Cc1c(-c2ccc(F)cc2)[n+]([O-])c2cc(Cl)c(Cl)cc2[n+]1[O-],> 10000,–,–,–,–,–
N#Cc1c(-c2ccc(OC(F)(F)F)cc2)[n+]([O-])c2cc(Cl)c(Cl)cc2[n+]1[O-],> 10000,–,–,–,–,–
COC(=O)c1ccc(-c2c(C#N)[n+]([O-])c3cc(OC)ccc3[n+]2[O-])cc1,3160,–,–,–,–,–
COC(=O)c1ccc(-c2c(C#N)[n+]([O-])c3cc(C)ccc3[n+]2[O-])cc1,2150,–,–,–,–,–

# Reference: ChEMBL document CHEMBL1140972, “Synthesis and structure-activity relationship of 3-phenylquinoxaline 1,4-di-N-oxide derivatives as antimalarial agents” (Eur J Med Chem, 2008)
